Assay [1] deals with 5-hydroxytryptamine receptor 7 (Homo sapiens, UniProt P34969). As to the kind of experiment: Displacement of [3H]LSD from human recombinant 5HT7 receptor expressed in CHO cell membrane. Format: cell membranes. A digest of the protocol: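 Membranes incubated with 3 nM [3H]LSD in 0.25 mL 50 mM Tris·HCl pH 7.4, 10 mM MgCl2, 0.5 mM EDTA, 90 min at 27 °C. Filtered on GF/C presoaked in 0.3% PEI and counted. Nonspecific binding with 0.5 uM methiothepin. 7-8 concentrations tested in duplicate, three assays. IC50 from nonlinear regression.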
On the technique in general: Loss of bound radioactivity is the signal in a displacement assay; it reports binding, not function.

Assay [2] concerns the target T1, 5-hydroxytryptamine receptor 2C (Homo sapiens, UniProt P28335).
T1 sequence (P28335 whole entry): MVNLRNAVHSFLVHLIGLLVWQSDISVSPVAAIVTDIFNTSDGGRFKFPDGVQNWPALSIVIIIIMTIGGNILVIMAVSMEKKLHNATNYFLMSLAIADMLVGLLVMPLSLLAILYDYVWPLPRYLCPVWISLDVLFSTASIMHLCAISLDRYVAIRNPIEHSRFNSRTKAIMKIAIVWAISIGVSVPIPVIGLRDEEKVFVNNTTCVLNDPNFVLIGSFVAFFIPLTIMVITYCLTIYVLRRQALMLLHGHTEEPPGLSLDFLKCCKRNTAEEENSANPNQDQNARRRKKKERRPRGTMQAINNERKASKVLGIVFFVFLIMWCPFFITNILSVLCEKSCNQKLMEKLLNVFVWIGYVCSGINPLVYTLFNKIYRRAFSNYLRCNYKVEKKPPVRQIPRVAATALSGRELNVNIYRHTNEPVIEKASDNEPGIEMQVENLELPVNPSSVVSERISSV
The experiment in a line: Displacement of [3H]mesulergine from human recombinant 5HT2C receptor expressed in CHOK1 cell membrane. Format: cell membranes, CHO-K1. The gist of the method: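 Frozen membranes with 1 nM [3H]mesulergine in 50 mM Tris·HCl pH 7.7 containing 0.1% ascorbic acid and pargyline. Incubated 30 min at 37 °C. Stopped by rapid filtration through GF/C filters presoaked in 1% BSA. Nonspecific binding defined with mianserin.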

For assay [3], the target named is T2, 5-hydroxytryptamine receptor 1A (Homo sapiens, UniProt P08908).
T2 sequence (P08908 whole entry): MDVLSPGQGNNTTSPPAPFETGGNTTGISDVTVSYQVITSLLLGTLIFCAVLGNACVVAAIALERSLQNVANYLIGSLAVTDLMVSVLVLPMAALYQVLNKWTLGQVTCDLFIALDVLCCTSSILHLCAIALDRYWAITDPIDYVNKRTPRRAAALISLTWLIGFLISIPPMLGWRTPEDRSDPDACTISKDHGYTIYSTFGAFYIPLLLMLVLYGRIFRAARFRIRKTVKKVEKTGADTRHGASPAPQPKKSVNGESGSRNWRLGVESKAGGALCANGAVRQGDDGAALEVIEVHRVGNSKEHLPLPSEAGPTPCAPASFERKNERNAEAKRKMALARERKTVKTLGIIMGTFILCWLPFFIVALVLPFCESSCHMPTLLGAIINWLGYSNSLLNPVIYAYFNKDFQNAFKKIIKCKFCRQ
The experiment in a line: Displacement of [3H]8-OH-DPAT from human recombinant 5HT1A receptor expressed in CHOK1 cell membrane. Format: cell membranes, CHO-K1. A digest of the protocol: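 Radioligand 0.5 nM [3H]8-OH-DPAT with receptor membranes in 0.25 mL 50 mM Tris·HCl pH 7.4, 1 mM EDTA, 2.5 mM MgCl2. Incubated 30 min at 37 °C. Stopped by rapid filtration on GF/C filters presoaked in 0.3% polyethylenimine, then scintillation counted. Nonspecific binding defined with methiothepin.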

Assay [4] concerns the target 5-hydroxytryptamine receptor 6 (Homo sapiens, UniProt P50406). As to the kind of experiment: Displacement of [3H]LSD from human 5HT6 receptor expressed in HeLa cells. Format: cell-based. A digest of the protocol:
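HeLa-cell membranes with 1.8 nM [3H]LSD in 0.25 mL 50 mM Tris·HCl pH 7.4, 10 mM MgCl2, 0.5 mM EDTA. Incubated 60 min at 37 °C. Terminated by filtration through GF/C filters presoaked in 0.3% polyethylenimine. Methiothepin used for nonspecific binding.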

The target in assay [5] is 5-hydroxytryptamine receptor 2A (Homo sapiens, UniProt P28223). As to the kind of experiment: Displacement of [3H]ketanserin from human recombinant 5HT2A receptor expressed in CHOK1 cell membrane. Format: cell membranes, CHO-K1. A digest of the protocol: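 Frozen membranes with 1 nM [3H]ketanserin in 50 mM Tris·HCl pH 7.4. Incubated 15 min at 37 °C. Harvested onto GF/C filters presoaked in 0.05% Brij. Nonspecific binding defined with mianserin.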

pIC50: −log10 of the molar value.

Sequence of 5-hydroxytryptamine receptor 6 (P50406 whole entry): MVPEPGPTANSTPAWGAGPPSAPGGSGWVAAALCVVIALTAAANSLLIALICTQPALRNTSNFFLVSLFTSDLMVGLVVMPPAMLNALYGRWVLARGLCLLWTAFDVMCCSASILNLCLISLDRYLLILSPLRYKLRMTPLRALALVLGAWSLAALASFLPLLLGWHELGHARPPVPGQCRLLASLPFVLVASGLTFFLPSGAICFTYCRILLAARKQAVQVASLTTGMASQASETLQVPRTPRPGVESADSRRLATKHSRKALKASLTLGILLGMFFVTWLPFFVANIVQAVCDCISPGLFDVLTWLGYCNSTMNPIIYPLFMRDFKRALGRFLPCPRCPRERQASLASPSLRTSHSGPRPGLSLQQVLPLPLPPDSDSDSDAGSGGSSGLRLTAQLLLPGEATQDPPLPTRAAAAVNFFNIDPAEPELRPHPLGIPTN
Sequence of 5-hydroxytryptamine receptor 2A (P28223 whole entry): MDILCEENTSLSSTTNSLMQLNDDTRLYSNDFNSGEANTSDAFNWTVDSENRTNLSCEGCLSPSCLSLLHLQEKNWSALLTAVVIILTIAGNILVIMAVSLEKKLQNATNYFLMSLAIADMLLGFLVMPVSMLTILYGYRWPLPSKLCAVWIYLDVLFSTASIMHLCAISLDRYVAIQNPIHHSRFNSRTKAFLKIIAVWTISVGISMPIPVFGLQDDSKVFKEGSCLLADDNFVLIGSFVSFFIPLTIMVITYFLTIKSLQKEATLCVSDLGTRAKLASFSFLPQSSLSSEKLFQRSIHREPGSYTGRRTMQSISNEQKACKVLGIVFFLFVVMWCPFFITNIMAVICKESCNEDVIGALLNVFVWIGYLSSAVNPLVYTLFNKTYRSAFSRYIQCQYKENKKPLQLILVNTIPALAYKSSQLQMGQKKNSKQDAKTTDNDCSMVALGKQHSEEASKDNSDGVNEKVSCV
Sequence of 5-hydroxytryptamine receptor 7 (P34969 whole entry): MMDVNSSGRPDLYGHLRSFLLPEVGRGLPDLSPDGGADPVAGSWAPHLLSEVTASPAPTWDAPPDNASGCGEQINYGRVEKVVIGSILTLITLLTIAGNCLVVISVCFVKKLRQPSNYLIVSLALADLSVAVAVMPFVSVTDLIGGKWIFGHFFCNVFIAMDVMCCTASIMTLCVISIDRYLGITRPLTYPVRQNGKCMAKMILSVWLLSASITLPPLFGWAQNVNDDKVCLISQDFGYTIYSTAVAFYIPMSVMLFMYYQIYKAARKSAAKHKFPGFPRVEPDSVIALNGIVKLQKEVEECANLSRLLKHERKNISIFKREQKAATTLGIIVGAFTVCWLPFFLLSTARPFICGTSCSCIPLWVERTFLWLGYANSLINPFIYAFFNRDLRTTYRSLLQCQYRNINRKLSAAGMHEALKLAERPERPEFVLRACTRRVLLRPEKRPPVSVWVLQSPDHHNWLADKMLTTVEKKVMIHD

Broadly, the pIC50 is the negative decadic logarithm of the IC50, by convention in mol/L. For `O=S(=O)(NCCCN1CCN(Cc2ccccc2)CC1)c1ccccc1`, the pIC50 in assay [1] was 6.02.
On to `O=S(=O)(NCCCN1CCN(c2ccc(C(F)(F)F)cc2)CC1)c1ccc2ccccc2c1`, for which the pIC50 in assay [1] is 6.25.
The same measure, in the same setting: the value for `COc1ccc(N2CCN(CCCNS(=O)(=O)c3ccc4ccccc4c3)CC2)cc1` was 5.49.
Consider `O=S(=O)(NCCCN1CCN(c2ccccc2)CC1)c1ccc2ccccc2c1`, for which the pIC50 in assay [1] was 6.17.
On the same count and under the same terms, in the case of `COc1ccc(S(=O)(=O)NC(C)CCN2CCN(c3ccc(F)cc3)CC2)cc1` (stereo not given) it was 6.43.
As for `COc1ccc(S(=O)(=O)NCCCN2CCN(c3cccc(C(F)(F)F)c3)CC2)cc1`, the pIC50 was 7.24 in assay [2]; 7.36 in assay [3]; 5.55 in assay [4]; 6.45 in assay [5]; 7.05 in assay [1].
For `COc1ccc(N2CCN(CCCNS(=O)(=O)c3ccc(OC)cc3)CC2)cc1`, in assay [1], the pIC50 is 5.03.
Still for that read-out and setting: the value for `COc1ccc(S(=O)(=O)NC(C)CCN2CCN(c3ccccc3)CC2)cc1` (stereo not given) was 6.42.
For `O=S(=O)(NCCCN1CCN(c2ccc(Cl)c(Cl)c2)CC1)c1ccc2ccccc2c1`, the negative logarithm of the IC50 (pIC50) in assay [2] is 6.67; in assay [3], 6.67; in assay [4], 6.11; in assay [5], 7.72; in assay [1], 6.91.
For `COc1ccc(S(=O)(=O)NCCCN2CCN(c3ccc(F)cc3)CC2)cc1`, the pIC50 in assay [2] is 5.31; in assay [3] it was 7.41; in assay [4] it was under 5.00; in assay [5], 7.13; in assay [1], 7.33.
In the case of `COc1ccc(S(=O)(=O)NCCCN2CCN(c3ccc(Cl)c(Cl)c3)CC2)cc1`, the negative-log IC50 (pIC50) in assay [1] was 6.99.
As to `COc1ccc(S(=O)(=O)NCCCN2CCN(c3ccccc3)CC2)cc1`, the pIC50 in assay [1] was under 5.00.
The same measure, in the same setting: in the case of `COc1ccc(S(=O)(=O)NCCCN2CCN(c3ccc(C(F)(F)F)cc3)CC2)cc1` it was 6.42.
Take `COc1ccccc1N1CCN(CCCNS(=O)(=O)c2ccc3ccccc3c2)CC1`: the negative logarithm of the IC50 (pIC50) in assay [2] was 6.62; in assay [3], 8.34; in assay [4], 5.58; in assay [5], 7.07; in assay [1] it was 7.70.
As to `O=S(=O)(NCCCN1CCN(Cc2ccccc2)CC1)c1ccc2ccccc2c1`, the pIC50 in assay [1] is 6.32.
With `O=S(=O)(NCCCN1CCN(c2cccc(C(F)(F)F)c2)CC1)c1ccc2ccccc2c1`, the pIC50 in assay [2] was 7.04; in assay [3] it was 7.54; in assay [4], 5.71; in assay [5], 7.02; in assay [1], 7.92.
For the compound `O=S(=O)(NCCCN1CCN(c2ccccc2F)CC1)c1ccc2ccccc2c1`, in assay [1], the pIC50 was 6.85.
Still for that read-out and setting: in the case of `COc1ccc(S(=O)(=O)NC(C)CCN2CCN(c3ccccc3OC)CC2)cc1` (stereo not given) it was 6.24; in that of `O=S(=O)(NCCCN1CCN(c2ccc(F)cc2)CC1)c1ccc2ccccc2c1`, 7.28.
On to `COc1ccc(S(=O)(=O)NCCCN2CCN(c3ccccc3OC)CC2)cc1`, for which the pIC50 was 5.01 in assay [2], 6.57 in assay [3], under 5.00 in assay [4] and 5.29 in assay [5].
With `COc1ccc(S(=O)(=O)NCCCN2CCN(c3ccc(C(C)=O)cc3)CC2)cc1`, the pIC50 in assay [1] was under 5.00.
As to `COc1ccc(S(=O)(=O)NCCCN2CCN(C(=O)c3ccco3)CC2)cc1`, the negative logarithm of the IC50 (pIC50) in assay [1] was under 5.00.
`COc1ccc(S(=O)(=O)NCCCN2CCN(c3cccc(OC)c3)CC2)cc1`: the pIC50 in assay [1] was 6.47.
Same read-out and setting: in the case of `COc1cccc(N2CCN(CCCNS(=O)(=O)c3ccc4ccccc4c3)CC2)c1` it was 6.65.
In the case of `COc1ccc(S(=O)(=O)NC(C)CCN2CCN(c3cccc(C(F)(F)F)c3)CC2)cc1` (stereo not given), the pIC50 is 5.87 in assay [2]; 7.41 in assay [3]; 5.16 in assay [4]; 5.74 in assay [5]; 6.97 in assay [1].
As to `COc1ccc(S(=O)(=O)NCCCN2CCN(C(=O)OCc3ccccc3)CC2)cc1`, the pIC50 in assay [1] was under 5.00.
On the same count and under the same terms, the value for `COc1ccc(S(=O)(=O)NCCCN2CCN(c3ccccc3F)CC2)cc1` was 6.54; that for `COc1ccc(S(=O)(=O)NCCCN2CCN(c3ccc([N+](=O)[O-])cc3)CC2)cc1` was under 5.00.
